Measured values taken from ChEMBL document CHEMBL4706706, “Structure-activity relationship and mechanistic studies for a series of cinnamyl hydroxamate histone deacetylase inhibitors” (Bioorg Med Chem, 2021).

Experiments:
[1] = tested on: HCT-116; experiment: Cytotoxicity against human HCT-116 cells assessed as reduction in cell viability measured after 72 hrs by MTT assay; type: functional, cell-based; conditions: HCT-116, 72 h
[2] = target: Histone deacetylase (Homo sapiens) (UniProt Q13547+O15379+Q9UBN7+Q92769+Q9UQL6+Q8WUI4+Q9BY41+Q96DB2+P56524+Q9UKV0+Q969S8); experiment: Inhibition of HDAC in human HeLa cell nuclear extracts at 100 uM relative to control; type: subcellular; conditions: Nucleus
Method in brief: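 Total HDAC activity measured with HeLa nuclear extract as enzyme source; single dose of 100 µM run in duplicate.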

[3] = target: Histone deacetylase 1 (Homo sapiens, UniProt Q13547); experiment: Inhibition of recombinant human full-length C-terminal FLAG/His-tagged HDAC1 (1 to 482 residues) expressed in baculovirus infected Sf9 insect cells using RHKK(Ac)AMC as substrate preincubated for 5 to 10 mins followed by substrate addition and measured after 2 hrs by fluorescence assay
Chain of Histone deacetylase 1 (Q13547 whole entry, the tested form may be a part): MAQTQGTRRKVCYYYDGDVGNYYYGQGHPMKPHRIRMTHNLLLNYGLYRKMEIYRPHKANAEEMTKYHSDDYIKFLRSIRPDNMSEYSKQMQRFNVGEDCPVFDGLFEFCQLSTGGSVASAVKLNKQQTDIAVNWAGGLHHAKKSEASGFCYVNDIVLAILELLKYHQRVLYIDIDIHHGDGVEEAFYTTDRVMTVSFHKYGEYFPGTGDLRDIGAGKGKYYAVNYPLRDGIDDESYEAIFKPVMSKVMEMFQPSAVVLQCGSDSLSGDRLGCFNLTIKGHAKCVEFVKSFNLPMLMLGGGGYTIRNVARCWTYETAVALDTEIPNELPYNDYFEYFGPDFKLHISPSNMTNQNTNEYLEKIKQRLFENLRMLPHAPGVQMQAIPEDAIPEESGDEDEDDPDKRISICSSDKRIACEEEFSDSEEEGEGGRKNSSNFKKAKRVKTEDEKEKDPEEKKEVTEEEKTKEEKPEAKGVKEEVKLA

[4] = tested on: MCF7; experiment: Cytotoxicity against human MCF7 cells assessed as reduction in cell viability measured after 72 hrs by MTT assay; type: functional, cell-based; conditions: MCF7, 72 h
[5] = tested on: Jurkat; experiment: Cytotoxicity against human Jurkat cells assessed as reduction in cell viability measured after 72 hrs by MTT assay; type: functional, cell-based
[6] = organism: Homo sapiens; experiment: Selectivity index, ratio of IC50 for inhibition of recombinant human full-length C-terminal FLAG/His-tagged HDAC1 (1 to 482 residues) expressed in baculovirus infected Sf9 insect cells to IC50 for inhibition of recombinant human full-length N-terminal GST-tagged HDAC6 (1 to 1215 residues) expressed in baculovirus infected Sf9 insect cells
[7] = target: T1, Protein deacetylase HDAC6 (Homo sapiens, UniProt Q9UBN7); experiment: Inhibition of recombinant human full-length N-terminal GST-tagged HDAC6 (1 to 1215 residues) expressed in baculovirus infected Sf9 insect cells using RHKK(Ac)AMC as substrate preincubated for 5 to 10 mins followed by substrate addition and measured after 2 hrs by fluorescence assay
T1 sequence (Q9UBN7 whole entry): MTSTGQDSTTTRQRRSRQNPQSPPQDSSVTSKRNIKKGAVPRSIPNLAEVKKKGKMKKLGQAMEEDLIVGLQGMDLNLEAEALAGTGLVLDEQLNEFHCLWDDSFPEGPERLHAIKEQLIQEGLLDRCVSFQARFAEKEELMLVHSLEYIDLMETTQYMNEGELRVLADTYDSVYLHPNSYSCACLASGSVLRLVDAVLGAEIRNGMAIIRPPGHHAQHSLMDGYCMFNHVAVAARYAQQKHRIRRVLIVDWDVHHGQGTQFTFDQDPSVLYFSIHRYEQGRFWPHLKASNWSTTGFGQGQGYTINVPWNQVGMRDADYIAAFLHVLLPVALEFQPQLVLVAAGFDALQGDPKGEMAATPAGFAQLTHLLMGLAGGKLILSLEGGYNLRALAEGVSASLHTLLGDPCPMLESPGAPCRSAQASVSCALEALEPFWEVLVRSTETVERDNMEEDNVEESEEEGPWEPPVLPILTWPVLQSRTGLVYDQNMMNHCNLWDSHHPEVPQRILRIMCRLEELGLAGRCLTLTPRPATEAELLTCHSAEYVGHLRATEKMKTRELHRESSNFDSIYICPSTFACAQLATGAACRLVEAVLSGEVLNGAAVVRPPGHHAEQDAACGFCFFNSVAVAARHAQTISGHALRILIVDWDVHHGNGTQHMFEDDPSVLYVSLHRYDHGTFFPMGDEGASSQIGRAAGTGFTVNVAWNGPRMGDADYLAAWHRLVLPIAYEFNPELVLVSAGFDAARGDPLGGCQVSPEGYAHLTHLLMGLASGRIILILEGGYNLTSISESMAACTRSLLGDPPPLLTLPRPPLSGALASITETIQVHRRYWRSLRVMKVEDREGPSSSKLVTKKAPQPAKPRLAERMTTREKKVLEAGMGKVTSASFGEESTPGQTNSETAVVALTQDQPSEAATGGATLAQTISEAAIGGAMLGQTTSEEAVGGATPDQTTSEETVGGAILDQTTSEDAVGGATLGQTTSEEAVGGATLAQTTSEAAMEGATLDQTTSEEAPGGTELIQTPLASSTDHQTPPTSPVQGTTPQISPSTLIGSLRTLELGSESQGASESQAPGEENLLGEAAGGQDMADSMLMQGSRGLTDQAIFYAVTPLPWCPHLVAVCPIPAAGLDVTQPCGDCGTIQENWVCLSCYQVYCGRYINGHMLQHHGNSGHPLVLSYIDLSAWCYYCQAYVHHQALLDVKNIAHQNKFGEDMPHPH

[8] = tested on: NAMALVA; experiment: Cytotoxicity against human NAMALVA cells assessed as reduction in cell viability measured after 72 hrs by MTT assay; type: functional, cell-based

SMILES | IC50 [1] [nM] | inhibition [2] [%] | IC50 [3] [nM] | IC50 [4] [nM] | IC50 [5] [nM] | Ratio IC50 [6] | IC50 [7] [nM] | IC50 [8] [nM]
O=C(Nc1ccc(Cl)cc1)Nc1ccc(C(=O)NO)cc1 | > 50000 | 92 | 1320 | > 50000 | 1060 | 64 | 20.7 | 870
O=C(CCc1ccc(NC(=O)Nc2ccc(Cl)cc2)cc1)NO | 17900 | 98 | 941 | > 50000 | 410 | 9 | 105 | 370
